Source: ChEMBL document CHEMBL1641473, “Synthesis, structure, theoretical and experimental in vitro antioxidant/pharmacological properties of α-aryl, N-alkyl nitrones, as potential agents for the treatment of cerebral ischemia” (2011)

Assays:
Assay type in all cases: functional
[1] = system: SH-SY5Y; test: Neuroprotective activity against rotenone/oligomycin-A-induced death in human SH-SY5Y cells assessed as increase of cell viability at 1 mM after 2 hrs by MTT assay
In short: (§1)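 Human SH-SY5Y neuroblastoma cells, low passage (<13), grown in 1:1 Ham's F-12/EMEM with 10% heat-inactivated FBS. Seeded at 1×10⁵ cells/well and treated before confluence in EMEM with 1% FBS. Insult was 30 µM rotenone plus 10 µM oligomycin-A for 24 h. Viability read by MTT (2 h, 37 °C, dark), then lysis and absorbance at 540 nm.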

[2] = system: SH-SY5Y; test: Neuroprotective activity against rotenone/oligomycin-A-induced death in human SH-SY5Y cells assessed as protective effect at 1 mM after 2 hrs by MTT assay; in short: as §1
[3] = system: Radical scavenging activity; test: Antioxidant activity of the compound assessed as DPPH radical scavenging activity at 0.5 mM after 2 hrs
In short: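 DPPH radical mixed with nitrone and held 2 h at room temperature in the dark. DPPH absorbance read at 517 nm. RSA% = 100 × (A0 − Ai)/A0, with A0 and Ai the absorbance without and with nitrone. Quadruplicate wells, at least three independent runs; mean ± SEM.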

[4] = Antioxidant activity assessed as trolox equivalents of peroxyl radical scavenging activity by ORAC assay
In short: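 Fluorescein (70 nM) with 2,2'-azobis(2-methylpropionamidine) dihydrochloride (12 mM) and antioxidant in 75 mM phosphate buffer pH 7.4 at 37 °C. Fluorescence recorded every minute for 98 min. Net AUC taken against the blank and plotted against concentration; slope divided by the slope of the Trolox curve from the same assay. Duplicate wells, at least three independent assays.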

[5] = Antioxidant activity assessed as hydroxyl radical scavenging activity at 50 uM after 2 hrs by benzoic acid method
In short: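 Hydroxyl radical from a Fenton reaction (Fe2+ plus H2O2 10 mmol) hydroxylates benzoate to fluorescent hydroxybenzoates. Incubation 2 h at 37 °C with or without nitrone; fluorescence read at excitation 305 nm, emission 407 nm. RSA% relative to no-nitrone control. Quadruplicate wells, at least three independent runs; mean ± SEM.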

[6] = system: SH-SY5Y; test: Neuroprotective activity against rotenone/oligomycin-A-induced death in human SH-SY5Y cells assessed as increase of cell viability at 1 uM after 2 hrs by MTT assay; in short: as §1
[7] = system: SH-SY5Y; test: Neuroprotective activity against rotenone/oligomycin-A-induced death in human SH-SY5Y cells assessed as protective effect at 1 uM after 2 hrs by MTT assay; in short: as §1
[8] = system: Radical scavenging activity; test: Antioxidant activity of the compound assessed as DPPH radical scavenging activity at 15 mM after 2 hrs
In short: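 DPPH radical added to test compound; mixture kept 2 h at room temperature in the dark, then absorbance read at 517 nm. RSA% = 100×(A0−Ai)/A0, where A0 and Ai are DPPH absorbance without and with compound. Quadruplicate wells, at least three independent runs; mean ± SEM.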

[9] = system: Mus musculus; test: Neuroprotective activity in NMRI mouse assessed as protection against t-BHP-induced lethality at 150 mg/kg, ip after 30 mins relative to control; details: route intraperitoneal
[10] = system: SH-SY5Y; test: Neuroprotective activity against rotenone/oligomycin-A-induced death in human SH-SY5Y cells assessed as increase of cell viability at 10 nM after 2 hrs by MTT assay; in short: as §1
[11] = system: SH-SY5Y; test: Neuroprotective activity against rotenone/oligomycin-A-induced death in human SH-SY5Y cells assessed as protective effect at 10 nM after 2 hrs by MTT assay; in short: as §1

Row | Compound | Activity [1] [%] | Activity [2] [%] | Activity [3] [%] | Activity (Trolox equivalents) [4] | Activity [5] [%] | Activity [6] [%] | Activity [7] [%] | Activity [8] [%] | Activity [9] [%] | Activity [10] [%] | Activity [11] [%]
1 | CC(=O)N[C@@H](CS)C(=O)O [ACETYLCYSTEINE] | 63.1 | 25 |  |  |  |  |  |  |  |  | 
2 | C/[N+]([O-])=C/c1ccccc1 |  |  | 0.8 | 0 | 95.3 | 64.7 | 18.7 |  |  |  | 
3 | COc1cc(/C=C/C(=O)CC(=O)/C=C/c2ccc(O)c(OC)c2)ccc1O [CURCUMIN] |  |  |  |  | 96.8 |  |  | 35 | 106 |  | 
4 | COc1cc(/C=[N+](\[O-])Cc2ccccc2)ccc1O |  |  | 88.2 | 2.93 | 96.9 | 63.9 | 16.9 |  |  |  | 
5 | CC(C)(C)/[N+]([O-])=C/c1c[nH]c2ccccc12 |  |  | 1.2 | 3.69 |  | 64.1 | 8 |  | 60 |  | 
6 | CC(C)(C)/[N+]([O-])=C/c1ccccc1 |  |  | 1.4 | 0 | 94.9 | 69.6 | 18.6 |  | 73 |  | 
7 | COc1cc(Br)c(/C=[N+](\[O-])C(C)(C)C)cc1O |  |  | 31.1 | 5.58 | 96.3 | 65 | 11 |  | 87 |  | 
8 | COc1cc(Br)c(/C=[N+](\[O-])C(C)(C)C)cc1OC |  |  | 0.8 | 0.03 | 96.3 | 63.1 | 0 |  | 70 |  | 
9 | Cc1c(C)c2c(c(C)c1O)CCC(C)(C(=O)O)O2 (stereo not drawn) |  |  |  | 1 | 94.3 |  |  |  |  |  | 
10 | COc1cc(/C=[N+](/C)[O-])ccc1O |  |  | 87.6 | 3.35 | 96.5 |  |  |  |  |  | 
11 | COc1ccc2[nH]cc(CCNC(C)=O)c2c1 [MELATONIN] |  |  |  |  |  |  |  |  |  | 59 | 17
12 | COc1cc(Br)c(/C=[N+](\[O-])Cc2ccccc2)cc1OC |  |  | 0.2 | 0.03 | 95.1 | 65.3 | 3 |  | 116 |  | 
13 | O=c1c(O)c(-c2ccc(O)c(O)c2)oc2cc(O)cc(O)c12 |  |  |  | 10.5 | 96.6 |  |  | 94.2 |  |  | 
14 | [O-]/[N+](=C\c1ccccc1)Cc1ccccc1 |  |  | 0.6 | 0.01 | 95.7 | 70.8 | 18.4 |  | 111 |  | 
15 | CC(C)(C)/[N+]([O-])=C/c1cccnc1Br |  |  | 3.9 | 0.01 | 95.1 | 60.1 | 24 |  | 76 |  | 
16 | COc1ccc2c(c1)cc(/C=[N+](\[O-])C(C)(C)C)n2C |  |  | 4.8 | 7.98 |  | 62.8 | 4.4 |  | 50 |  | 
17 | COc1cc(Br)c(/C=[N+](\[O-])Cc2ccccc2)cc1O |  |  | 25.9 | 7.36 | 94.6 | 64.2 | 8.7 |  | 111 |  | 
18 | CC(C)(C)/[N+]([O-])=C/c1cccnc1Cl |  |  | 1.6 | 0.01 | 94.9 | 61.4 | 0 |  | 74 |  | 
19 | COc1cc(/C=[N+](\[O-])Cc2ccccc2)c(Br)cc1O |  |  | 40.7 | 6.4 | 95.7 | 62.8 | 13.4 |  |  |  | 
